Data as given in ChEMBL document CHEMBL3616430, “Discovery, synthesis and biochemical profiling of purine-2,6-dione derivatives as inhibitors of the human poly(A)-selective ribonuclease Caf1” (Bioorg Med Chem Lett, 2015).
Activity calls are given as the source filed them. No cut-off for these calls is given here.

Columns and labels:
[1] = biological target: CCR4-NOT transcription complex subunit 6 (Homo sapiens) (UniProt Q9ULM6); assay: Inhibition of Ccr4 (unknown origin) at 30 uM by fluorescence-based assay
Chain of CCR4-NOT transcription complex subunit 6 (Homo sapiens) (Q9ULM6 whole entry, one chain of several): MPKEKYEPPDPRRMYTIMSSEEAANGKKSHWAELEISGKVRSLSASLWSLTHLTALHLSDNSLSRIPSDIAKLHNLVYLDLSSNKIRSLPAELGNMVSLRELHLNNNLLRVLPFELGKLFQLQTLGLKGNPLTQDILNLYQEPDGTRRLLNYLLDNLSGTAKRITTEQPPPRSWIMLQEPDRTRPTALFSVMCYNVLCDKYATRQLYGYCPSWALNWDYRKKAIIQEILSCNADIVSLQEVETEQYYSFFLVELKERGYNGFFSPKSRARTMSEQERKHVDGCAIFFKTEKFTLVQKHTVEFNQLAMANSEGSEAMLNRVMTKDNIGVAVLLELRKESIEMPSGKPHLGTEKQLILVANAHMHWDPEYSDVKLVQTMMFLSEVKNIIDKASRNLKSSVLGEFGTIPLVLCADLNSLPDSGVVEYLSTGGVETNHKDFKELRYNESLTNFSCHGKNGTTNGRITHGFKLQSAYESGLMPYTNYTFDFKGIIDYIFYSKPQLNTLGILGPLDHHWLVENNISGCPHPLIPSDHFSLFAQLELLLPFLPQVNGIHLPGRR
Summary of the method: (§1)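 Fluorescence-based ribonuclease activity assay with Ccr4, using one compound concentration per reaction (30, 10 or 3 μM, as in each line). The reactions compared were a no-enzyme control, a complete reaction with enzyme, and a complete reaction plus compound. Data are shown with standard deviation error bars.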

[2] = biological target: CCR4-NOT transcription complex subunit 6 (Homo sapiens) (UniProt Q9ULM6); assay: Inhibition of Ccr4 (unknown origin) at 10 uM by fluorescence-based assay; summary of the method: as §1
[3] = biological target: CCR4-NOT transcription complex subunit 6 (Homo sapiens) (UniProt Q9ULM6); assay: Inhibition of Ccr4 (unknown origin) at 3 uM by fluorescence-based assay; summary of the method: as §1

Row | inhibition [1] | Compound | other results
1 | inactive | O=c1[nH]c2ncn(Cc3ccccn3)c2c(=O)n1O | 
2 | inactive | O=c1[nH]c2ncn(Cc3ccccc3)c2c(=O)n1O | 
3 | inactive | O=c1[nH]c2ncn(Cc3cccnc3)c2c(=O)n1O | 

The next lines start with the molecule.

Row | Compound | inhibition [1] | other results
4 | CCCCCCCCCn1c(=O)n(O)c(=O)c2c1ncn2CCc1ccccc1 | inactive | 
5 | O=c1[nH]c2ncn(Cc3ccncc3)c2c(=O)n1O | inactive | 
6 | O=c1[nH]c2ncn(CCc3ccccc3)c2c(=O)n1O |  | inhibition [2]: inactive
7 | Cn1c(=O)n(O)c(=O)c2c1ncn2CCc1ccccc1 | inactive | 
8 | O=c1[nH]c2ncn(C3CCCCC3)c2c(=O)n1O | inactive | 
9 | O=c1c2c(ncn2CCc2ccccc2)n(CCCc2ccccc2)c(=O)n1O | inactive | 
10 | O=c1[nH]c2ncn(CCc3cccs3)c2c(=O)n1O |  | inhibition [2]: inactive
11 | CC(C)CCCn1c(=O)n(O)c(=O)c2c1ncn2CCc1ccccc1 |  | inhibition [3]: inactive
12 | CN(C)CCCn1c(=O)n(O)c(=O)c2c1ncn2CCc1ccccc1 |  | inhibition [3]: inactive
13 | CCn1c(=O)n(O)c(=O)c2c1ncn2CCc1ccccc1 | inactive | 
14 | O=c1[nH]c2ncn(CCc3ccccn3)c2c(=O)n1O |  | inhibition [2]: inactive
15 | O=c1[nH]c2ncn(CCOc3ccccc3)c2c(=O)n1O |  | inhibition [2]: inactive
16 | CCCCCn1c(=O)n(O)c(=O)c2c1ncn2CCc1ccccc1 | inactive | 
